Measurements as given in ChEMBL document CHEMBL2417529, “An expedient, ionic liquid mediated multi-component synthesis of novel piperidone grafted cholinesterase enzymes inhibitors and their molecular modeling study” (Eur J Med Chem, 2013).

System: not listed separately
Test: Selectivity ratio of IC50 for horse serum BChE to IC50 for electric eel AChE
Method in brief: (§1)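 Ratio of IC50s from Ellman microplate assays in 0.1 M sodium phosphate pH 8 with 1% final DMSO. AChE (Electrophorus electricus) used acetylthiocholine iodide; BChE (equine serum) used S-butyrylthiocholine chloride, each 14 mM stock. Enzyme and sample preincubated 15 min at 25 °C, then DTNB and substrate added. A412 read at 30 min in triplicate; IC50 from five concentrations.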

Structure (SMILES)	Ratio IC50
CCN1CC2=C(NC(=S)NC2c2ccc(Cl)cc2)/C(=C/c2ccc(Cl)cc2)C1 (stereo unspecified)	4.56
S=C1NC2=C(CN(CCN3CCOCC3)C/C2=C\c2ccccc2)C(c2ccccc2)N1 (stereo unspecified)	0.72
CCN1CC2=C(NC(=S)NC2c2ccccc2F)/C(=C/c2ccccc2F)C1 (stereo unspecified)	0.81
CCN1CC2=C(NC(=S)NC2c2ccc(F)cc2)/C(=C/c2ccc(F)cc2)C1 (stereo unspecified)	2.76
CCN1CC2=C(NC(=S)NC2c2cccc([N+](=O)[O-])c2)/C(=C/c2cccc([N+](=O)[O-])c2)C1 (stereo unspecified)	0.65
CCN1CC2=C(NC(=S)NC2c2ccc(Cl)cc2Cl)/C(=C/c2ccc(Cl)cc2Cl)C1 (stereo unspecified)	0.41
Cc1ccc(/C=C2\CN(CCN3CCOCC3)CC3=C2NC(=S)NC3c2ccc(C)cc2)cc1 (stereo unspecified)	0.5
CCN1CC2=C(NC(=S)NC2c2ccccc2Cl)/C(=C/c2ccccc2Cl)C1 (stereo unspecified)	0.43
S=C1NC2=C(CN(CCN3CCOCC3)C/C2=C\c2ccc(Cl)cc2)C(c2ccc(Cl)cc2)N1 (stereo unspecified)	0.78
Cc1ccccc1/C=C1\CN(CCN2CCOCC2)CC2=C1NC(=S)NC2c1ccccc1C (stereo unspecified)	0.23
S=C1NC2=C(CN(CCN3CCOCC3)C/C2=C\c2ccccc2Cl)C(c2ccccc2Cl)N1 (stereo unspecified)	0.36
Fc1ccc(/C=C2\CN(CCN3CCOCC3)CC3=C2NC(=S)NC3c2ccc(F)cc2)cc1 (stereo unspecified)	0.51
COc1ccccc1/C=C1\CN(CCN2CCOCC2)CC2=C1NC(=S)NC2c1ccccc1OC (stereo unspecified)	0.71
S=C1NC2=C(CN(CCN3CCOCC3)C/C2=C\c2ccc(Cl)cc2Cl)C(c2ccc(Cl)cc2Cl)N1 (stereo unspecified)	0.68
CCN1CC2=C(NC(=S)NC2c2ccccc2C)/C(=C/c2ccccc2C)C1 (stereo unspecified)	0.64
CCN1CC2=C(NC(=S)NC2c2ccccc2)/C(=C/c2ccccc2)C1 (stereo unspecified)	4.56
Fc1ccccc1/C=C1\CN(CCN2CCOCC2)CC2=C1NC(=S)NC2c1ccccc1F (stereo unspecified)	0.32
CCN1CC2=C(NC(=S)NC2c2ccc(C)cc2)/C(=C/c2ccc(C)cc2)C1 (stereo unspecified)	0.94
CCN1CC2=C(NC(=S)NC2c2ccccc2OC)/C(=C/c2ccccc2OC)C1 (stereo unspecified)	1.65

Biological target: Cholinesterase (Equus caballus, UniProt P81908)
Sequence (P81908 whole entry): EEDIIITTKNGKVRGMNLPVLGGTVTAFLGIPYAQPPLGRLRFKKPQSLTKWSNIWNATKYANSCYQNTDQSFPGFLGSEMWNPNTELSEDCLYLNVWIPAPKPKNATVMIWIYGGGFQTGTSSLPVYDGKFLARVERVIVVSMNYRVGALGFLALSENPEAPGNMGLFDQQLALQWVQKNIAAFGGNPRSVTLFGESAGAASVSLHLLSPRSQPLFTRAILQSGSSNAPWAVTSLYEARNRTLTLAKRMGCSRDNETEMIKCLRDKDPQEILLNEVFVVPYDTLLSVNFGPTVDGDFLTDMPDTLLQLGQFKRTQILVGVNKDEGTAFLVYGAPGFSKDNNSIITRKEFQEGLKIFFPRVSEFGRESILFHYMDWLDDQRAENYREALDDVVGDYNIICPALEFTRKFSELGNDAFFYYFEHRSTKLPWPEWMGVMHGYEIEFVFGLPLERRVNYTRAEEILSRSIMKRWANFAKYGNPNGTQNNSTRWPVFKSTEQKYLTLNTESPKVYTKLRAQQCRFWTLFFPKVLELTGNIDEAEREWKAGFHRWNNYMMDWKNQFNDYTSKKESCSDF
Test: Inhibition of horse serum BChE using S-butyrylthiocholine chloride as substrate preincubated for 15 mins followed by substrate addition measured after 30 mins by Ellman's microplate assay
Method in brief: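 Equine serum BChE preincubated with test samples in 0.1 M sodium phosphate buffer pH 8 for 15 min at 25 °C. DTNB added, then S-butyrylthiocholine chloride (14 mM stock). Colored product read at 412 nm 30 min after reaction start. Final DMSO 1%; triplicates; blank-corrected absorbance; % inhibition versus control; IC50 from five concentrations.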

Structure (SMILES)	IC50
CCN1CC2=C(NC(=S)NC2c2ccc(Cl)cc2)/C(=C/c2ccc(Cl)cc2)C1 (stereo unspecified)	5.88 µM
S=C1NC2=C(CN(CCN3CCOCC3)C/C2=C\c2ccccc2)C(c2ccccc2)N1 (stereo unspecified)	3.23 µM
CCN1CC2=C(NC(=S)NC2c2ccccc2F)/C(=C/c2ccccc2F)C1 (stereo unspecified)	4.48 µM
CCN1CC2=C(NC(=S)NC2c2ccc(F)cc2)/C(=C/c2ccc(F)cc2)C1 (stereo unspecified)	5.98 µM
CCN1CC2=C(NC(=S)NC2c2cccc([N+](=O)[O-])c2)/C(=C/c2cccc([N+](=O)[O-])c2)C1 (stereo unspecified)	5.11 µM
CCN1CC2=C(NC(=S)NC2c2ccc(Cl)cc2Cl)/C(=C/c2ccc(Cl)cc2Cl)C1 (stereo unspecified)	3.61 µM
Cc1ccc(/C=C2\CN(CCN3CCOCC3)CC3=C2NC(=S)NC3c2ccc(C)cc2)cc1 (stereo unspecified)	3.58 µM
CCN1CC2=C(NC(=S)NC2c2ccccc2Cl)/C(=C/c2ccccc2Cl)C1 (stereo unspecified)	3.57 µM
S=C1NC2=C(CN(CCN3CCOCC3)C/C2=C\c2ccc(Cl)cc2)C(c2ccc(Cl)cc2)N1 (stereo unspecified)	4.28 µM
Cc1ccccc1/C=C1\CN(CCN2CCOCC2)CC2=C1NC(=S)NC2c1ccccc1C (stereo unspecified)	1.89 µM
S=C1NC2=C(CN(CCN3CCOCC3)C/C2=C\c2ccccc2Cl)C(c2ccccc2Cl)N1 (stereo unspecified)	2.44 µM
Fc1ccc(/C=C2\CN(CCN3CCOCC3)CC3=C2NC(=S)NC3c2ccc(F)cc2)cc1 (stereo unspecified)	3.41 µM
COc1ccccc1/C=C1\CN(CCN2CCOCC2)CC2=C1NC(=S)NC2c1ccccc1OC (stereo unspecified)	5.93 µM
S=C1NC2=C(CN(CCN3CCOCC3)C/C2=C\c2ccc(Cl)cc2Cl)C(c2ccc(Cl)cc2Cl)N1 (stereo unspecified)	5.87 µM
CCN1CC2=C(NC(=S)NC2c2ccccc2C)/C(=C/c2ccccc2C)C1 (stereo unspecified)	3.93 µM
CCN1CC2=C(NC(=S)NC2c2ccccc2)/C(=C/c2ccccc2)C1 (stereo unspecified)	4.2 µM
Fc1ccccc1/C=C1\CN(CCN2CCOCC2)CC2=C1NC(=S)NC2c1ccccc1F (stereo unspecified)	2.97 µM
CCN1CC2=C(NC(=S)NC2c2ccc(C)cc2)/C(=C/c2ccc(C)cc2)C1 (stereo unspecified)	4.73 µM
CCN1CC2=C(NC(=S)NC2c2ccccc2OC)/C(=C/c2ccccc2OC)C1 (stereo unspecified)	8.13 µM

System: not listed separately
Test: Selectivity ratio of IC50 for electric eel AChE to IC50 for horse serum BChE
Method in brief: as §1

Structure (SMILES)	Ratio IC50
CCN1CC2=C(NC(=S)NC2c2ccc(Cl)cc2)/C(=C/c2ccc(Cl)cc2)C1 (stereo unspecified)	0.22
S=C1NC2=C(CN(CCN3CCOCC3)C/C2=C\c2ccccc2)C(c2ccccc2)N1 (stereo unspecified)	1.39
CCN1CC2=C(NC(=S)NC2c2ccccc2F)/C(=C/c2ccccc2F)C1 (stereo unspecified)	1.24
CCN1CC2=C(NC(=S)NC2c2ccc(F)cc2)/C(=C/c2ccc(F)cc2)C1 (stereo unspecified)	0.36
CCN1CC2=C(NC(=S)NC2c2cccc([N+](=O)[O-])c2)/C(=C/c2cccc([N+](=O)[O-])c2)C1 (stereo unspecified)	1.54
CCN1CC2=C(NC(=S)NC2c2ccc(Cl)cc2Cl)/C(=C/c2ccc(Cl)cc2Cl)C1 (stereo unspecified)	2.42
Cc1ccc(/C=C2\CN(CCN3CCOCC3)CC3=C2NC(=S)NC3c2ccc(C)cc2)cc1 (stereo unspecified)	2
CCN1CC2=C(NC(=S)NC2c2ccccc2Cl)/C(=C/c2ccccc2Cl)C1 (stereo unspecified)	2.3
S=C1NC2=C(CN(CCN3CCOCC3)C/C2=C\c2ccc(Cl)cc2)C(c2ccc(Cl)cc2)N1 (stereo unspecified)	1.28
Cc1ccccc1/C=C1\CN(CCN2CCOCC2)CC2=C1NC(=S)NC2c1ccccc1C (stereo unspecified)	4.31
S=C1NC2=C(CN(CCN3CCOCC3)C/C2=C\c2ccccc2Cl)C(c2ccccc2Cl)N1 (stereo unspecified)	2.77
Fc1ccc(/C=C2\CN(CCN3CCOCC3)CC3=C2NC(=S)NC3c2ccc(F)cc2)cc1 (stereo unspecified)	1.97
COc1ccccc1/C=C1\CN(CCN2CCOCC2)CC2=C1NC(=S)NC2c1ccccc1OC (stereo unspecified)	1.42
S=C1NC2=C(CN(CCN3CCOCC3)C/C2=C\c2ccc(Cl)cc2Cl)C(c2ccc(Cl)cc2Cl)N1 (stereo unspecified)	1.47
CCN1CC2=C(NC(=S)NC2c2ccccc2C)/C(=C/c2ccccc2C)C1 (stereo unspecified)	1.57
CCN1CC2=C(NC(=S)NC2c2ccccc2)/C(=C/c2ccccc2)C1 (stereo unspecified)	0.22
Fc1ccccc1/C=C1\CN(CCN2CCOCC2)CC2=C1NC(=S)NC2c1ccccc1F (stereo unspecified)	3.14
CCN1CC2=C(NC(=S)NC2c2ccc(C)cc2)/C(=C/c2ccc(C)cc2)C1 (stereo unspecified)	1.06
CCN1CC2=C(NC(=S)NC2c2ccccc2OC)/C(=C/c2ccccc2OC)C1 (stereo unspecified)	0.61

Biological target: Acetylcholinesterase (Electrophorus electricus, UniProt O42275)
Sequence (O42275 whole entry): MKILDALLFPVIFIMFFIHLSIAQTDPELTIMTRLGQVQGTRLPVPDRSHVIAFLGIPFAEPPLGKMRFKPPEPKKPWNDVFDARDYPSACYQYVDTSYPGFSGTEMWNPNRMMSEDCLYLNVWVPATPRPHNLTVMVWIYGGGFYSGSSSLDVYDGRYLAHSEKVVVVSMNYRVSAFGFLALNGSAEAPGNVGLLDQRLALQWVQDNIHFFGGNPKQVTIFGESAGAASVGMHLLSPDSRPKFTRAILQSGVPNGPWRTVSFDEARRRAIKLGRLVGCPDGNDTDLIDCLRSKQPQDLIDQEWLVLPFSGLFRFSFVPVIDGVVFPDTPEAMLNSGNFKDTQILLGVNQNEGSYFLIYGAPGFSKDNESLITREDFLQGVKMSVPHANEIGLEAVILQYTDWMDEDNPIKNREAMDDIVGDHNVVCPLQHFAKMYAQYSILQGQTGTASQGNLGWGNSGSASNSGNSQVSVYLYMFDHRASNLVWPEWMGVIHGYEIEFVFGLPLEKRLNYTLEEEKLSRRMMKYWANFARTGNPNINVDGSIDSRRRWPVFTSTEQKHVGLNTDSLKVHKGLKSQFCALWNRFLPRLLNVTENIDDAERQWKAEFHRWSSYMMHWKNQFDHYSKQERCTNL
Test: Inhibition of electric eel AChE using acetylthiocholine iodide as substrate preincubated for 15 mins followed by substrate addition measured after 30 mins by Ellman's microplate assay

Structure (SMILES)	IC50
CCN1CC2=C(NC(=S)NC2c2ccc(Cl)cc2)/C(=C/c2ccc(Cl)cc2)C1 (stereo unspecified)	1.29 µM
S=C1NC2=C(CN(CCN3CCOCC3)C/C2=C\c2ccccc2)C(c2ccccc2)N1 (stereo unspecified)	4.49 µM
CCN1CC2=C(NC(=S)NC2c2ccccc2F)/C(=C/c2ccccc2F)C1 (stereo unspecified)	5.54 µM
CCN1CC2=C(NC(=S)NC2c2ccc(F)cc2)/C(=C/c2ccc(F)cc2)C1 (stereo unspecified)	2.07 µM
CCN1CC2=C(NC(=S)NC2c2cccc([N+](=O)[O-])c2)/C(=C/c2cccc([N+](=O)[O-])c2)C1 (stereo unspecified)	7.88 µM
CCN1CC2=C(NC(=S)NC2c2ccc(Cl)cc2Cl)/C(=C/c2ccc(Cl)cc2Cl)C1 (stereo unspecified)	8.75 µM
Cc1ccc(/C=C2\CN(CCN3CCOCC3)CC3=C2NC(=S)NC3c2ccc(C)cc2)cc1 (stereo unspecified)	7.16 µM
CCN1CC2=C(NC(=S)NC2c2ccccc2Cl)/C(=C/c2ccccc2Cl)C1 (stereo unspecified)	8.22 µM
S=C1NC2=C(CN(CCN3CCOCC3)C/C2=C\c2ccc(Cl)cc2)C(c2ccc(Cl)cc2)N1 (stereo unspecified)	5.49 µM
Cc1ccccc1/C=C1\CN(CCN2CCOCC2)CC2=C1NC(=S)NC2c1ccccc1C (stereo unspecified)	8.15 µM
S=C1NC2=C(CN(CCN3CCOCC3)C/C2=C\c2ccccc2Cl)C(c2ccccc2Cl)N1 (stereo unspecified)	6.75 µM
Fc1ccc(/C=C2\CN(CCN3CCOCC3)CC3=C2NC(=S)NC3c2ccc(F)cc2)cc1 (stereo unspecified)	6.72 µM
COc1ccccc1/C=C1\CN(CCN2CCOCC2)CC2=C1NC(=S)NC2c1ccccc1OC (stereo unspecified)	8.39 µM
S=C1NC2=C(CN(CCN3CCOCC3)C/C2=C\c2ccc(Cl)cc2Cl)C(c2ccc(Cl)cc2Cl)N1 (stereo unspecified)	8.67 µM
CCN1CC2=C(NC(=S)NC2c2ccccc2C)/C(=C/c2ccccc2C)C1 (stereo unspecified)	6.17 µM
CCN1CC2=C(NC(=S)NC2c2ccccc2)/C(=C/c2ccccc2)C1 (stereo unspecified)	0.92 µM
Fc1ccccc1/C=C1\CN(CCN2CCOCC2)CC2=C1NC(=S)NC2c1ccccc1F (stereo unspecified)	9.32 µM
CCN1CC2=C(NC(=S)NC2c2ccc(C)cc2)/C(=C/c2ccc(C)cc2)C1 (stereo unspecified)	5.02 µM
CCN1CC2=C(NC(=S)NC2c2ccccc2OC)/C(=C/c2ccccc2OC)C1 (stereo unspecified)	4.92 µM
